Series [1] concerns SH-SY5Y cells. In words: Hydrogen peroxide cytotoxicity, SRB assay. The class given is cell-based, human. The following applies: in the presence of I3MT3. The essentials: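 SH-SY5Y cells (MEM-F12, 15% FBS, 37 °C, 5% CO2) exposed to 100 μM H2O2 ± test compound ± I3MT3 for 24 h at 37 °C. Fixed with 10% TCA for 1 h at 4 °C, washed, then stained 1 h at room temperature with 0.04% w/v SRB in 1% acetic acid. Washed with 1% acetic acid, dried, dye dissolved in 10 mM Tris base (pH 10.5), A510 read. One-way ANOVA with Tukey test.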

In series [2] the test system is SH-SY5Y cells. Description: Aβ1-42 amyloid toxicity assay, CCK-8. The class given is cell-based, human. The method in brief: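 Human neuroblastoma SH-SY5Y cells in MEM-F12 (1:1) with 15% FBS, at 37 °C and 5% CO2, grown to 70% confluence. Monomer-rich Aβ1-42 (HFIP-treated, sonicated) added at 20 μM with or without varying test compound concentrations, ± I3MT3, for 24 h; scrambled Aβ peptide as control. CCK-8 added for 3 h at 37 °C, absorbance at 450 nm. One-way ANOVA with Tukey test.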

A short description of series [3]: DPPH radical scavenging assay. The class given is biochemical. The following applies: read-out: IC50, DPPH radical scavenging; DPPH 150 μM, 30 min, room temperature. The method in brief:
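Test compound at various concentrations incubated with DPPH (150 μM in 80% ethanol) for 30 min at room temperature. Radical scavenging read as absorbance at 517 nm.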

Each structure is given as a SMILES string.

For `Cc1cc(=O)[nH]c(SCC(=O)c2cccc3ccccc23)n1` [I3MT3], the “exacerbation of H2O2 cytotoxicity, rise over H2O2 alone” value in series [1] is listed as 20%. In series [2] (Aβ1-42 20 μM + sulfanegen + I3MT3), the “effect of 3MST inhibitor on protective effect of sulfanegen against Aβ1-42 toxicity” value is “completely abolished”. Also, the “exacerbation of Aβ1-42 cytotoxicity, rise over Aβ1-42 alone” value in series [2] (in the presence of I3MT3) is given as 10%.

As for `O=C1O[C@H]([C@@H](O)CO)C(O)=C1O` [ascorbic acid], in series [3], the concentration for half-maximal inhibition (IC50) stood at 141 µM.

The values are drawn from paper PMC9530613 (Redox Biology, 2022).
